According to ChEMBL document CHEMBL4732226, “Discovery of a potent G-protein-coupled receptor 119 agonist for the treatment of type 2 diabetes” (Bioorg Med Chem, 2021):
Active and inactive are the calls of the source. The rule behind the calls is not given here.

Tests used:
[1] = system: Mus musculus; experiment: Antidiabetic activity in glucose-stimulated […] mouse assessed as reduction in blood glucose level at 50 mg/kg, po pretreated for 30 mins followed by glucose-stimulation and measured up to 120 mins by OGTT method relative to control; type: functional; parameters: scale not given: the % may be the effect or the level left; settings: 0.5 h
Method in brief: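 C57 mice aged 6–8 weeks were grouped by non-fasting glucose and fasted overnight. Single oral dose of 50 mg/kg; 30 min later basal bleed and oral glucose 3 g/kg. Serum glucose taken at 20, 40, 60 and 120 min. Change in glucose AUC calculated.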

[2] = system: Rattus norvegicus; experiment: Antidiabetic activity in Sprague-Dawley rat assessed as reduction in HFD-induced body weigh gain at 25 to 50 mg/kg/day, po for 28 days; type: functional, organism-based; settings: dose 25-50 mg/kg/day, time 28.0 day
Method in brief: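 Male SD rats were fed high-fat diet for 12 weeks, with a normal-chow group alongside, then split into 4 treatment groups. Oral dosing at 25 or 50 mg/kg/day for 28 days in PG450/Tween 80/0.1% Na-CMC (5:5:90). Body weight recorded daily.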

[3] = AUC(0 to infinity) in Sprague-Dawley rat at 25 mg/kg, po up to 24 hrs; type: ADME, organism-based; parameters: route oral, dose 25 mg/kg, time <=24; settings: in vivo
Method in brief: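 Male SD rats fasted overnight, water ad libitum, fed 4 h after dosing. Single oral gavage of 25 mg/kg as a homogeneous suspension in 0.5% Tween 80 in 0.5% Na-CMC. Blood drawn into Na-heparin tubes at 0.25, 0.5, 1, 2, 4, 6, 8 and 24 h; plasma stored at -70°C. Parameters by non-compartmental analysis, with C0 taken as zero and BLQ samples set to zero.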

[4] = Tmax in Beagle dog at 10 mg/kg, po up to 24 hrs; type: ADME, organism-based, Canis lupus familiaris; settings: in vivo
Method in brief: (§1)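 Single oral dose at 10 mg/kg given to male Wistar rats and to Beagle dogs; bioavailability also determined in both species.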

[5] = Cmax in Wistar rat at 10 mg/kg, po up to 24 hrs; type: ADME, organism-based; parameters: route oral, dose 10 mg/kg, time <=24; settings: in vivo; method in brief: as §1
[6] = Cmax in Beagle dog at 10 mg/kg, po up to 24 hrs; type: ADME, organism-based, Canis lupus familiaris; parameters: route oral, dose 10 mg/kg, time <=24; settings: in vivo; method in brief: as §1
[7] = Half life in Beagle dog at 10 mg/kg, po up to 24 hrs; type: ADME, organism-based, Canis lupus familiaris; settings: in vivo; method in brief: as §1
[8] = AUC(0 to t) in Wistar rat at 10 mg/kg, po up to 24 hrs; type: ADME, organism-based; parameters: route oral, dose 10 mg/kg, time <=24; settings: in vivo; method in brief: as §1
[9] = AUC(0 to infinity) in Wistar rat at 10 mg/kg, po up to 24 hrs; type: ADME, organism-based; parameters: route oral, dose 10 mg/kg, time <=24; settings: in vivo; method in brief: as §1
[10] = Toxicity in male Wistar rat assessed as ratio of heart to body weight at 400 mg/kg, po after 28 days (reference value: 0.333 +/- 0.036); type: organism-based; settings: in vivo, 672 h, time 28 day
[11] = Toxicity in female Wistar rat assessed as ratio of heart to body weight at 200 mg/kg, po after 28 days (reference value: 0.38 +/- 0.037); type: organism-based; settings: in vivo, 672 h, time 28 day
[12] = Toxicity in female Wistar rat assessed as ratio of liver to body weight at 100 mg/kg, po after 28 days (reference value: 3.219 +/- 0.221); type: organism-based; settings: in vivo, 672 h, time 28 day
[13] = Toxicity in female Wistar rat assessed as ratio of kidney to body weight at 100 mg/kg, po after 28 days (reference value: 0.801 +/- 0.071); type: organism-based; settings: in vivo, 672 h, time 28 day
[14] = Toxicity in male Wistar rat assessed as ratio of adrenals to body weight at 100 mg/kg, po after 28 days (reference value: 0.020 +/- 0.003); type: organism-based; settings: in vivo, 672 h, time 28 day
[15] = Toxicity in male Wistar rat assessed as ratio of brain to body weight at 400 mg/kg, po after 28 days (reference value: 0.766 +/- 0.038); type: organism-based; settings: in vivo, 672 h, time 28 day
[16] = Toxicity in female Wistar rat assessed as ratio of brain to body weight at 200 mg/kg, po after 28 days (reference value: 1.1 +/- 0.078); type: organism-based; settings: in vivo, 672 h, time 28 day
[17] = Toxicity in male Wistar rat assessed as glucose level at 100 mg/kg, po after 28 days (reference value: 89.02 +/- 13.41 mg/dl); type: organism-based; settings: in vivo, 672 h, time 28 day
[18] = Toxicity in female Wistar rat assessed as glucose level at 100 mg/kg, po after 28 days (reference value: 78.4 +/- 8.36 mg/dl); type: organism-based; settings: in vivo, 672 h, time 28 day
[19] = Toxicity in female Wistar rat assessed as glucose level at 400 mg/kg, po after 28 days (reference value: 78.4 +/- 8.36 mg/dl); type: organism-based; settings: in vivo, 672 h, time 28 day
[20] = Toxicity in male Wistar rat assessed as ALP level at 100 mg/kg, po after 28 days (reference value: 174.77 +/- 25.42 U/L); type: organism-based; settings: in vivo, 672 h, time 28 day
[21] = Toxicity in male Wistar rat assessed as ALP level at 200 mg/kg, po after 28 days (reference value: 174.77 +/- 25.42 U/L); type: organism-based; settings: in vivo, 672 h, time 28 day
[22] = Toxicity in male Wistar rat assessed as AST level at 400 mg/kg, po after 28 days (reference value: 119.4 +/- 9.3 U/L); type: organism-based; settings: in vivo, 672 h, time 28 day
[23] = Toxicity in female Wistar rat assessed as AST level at 100 mg/kg, po after 28 days (reference value: 128.84 +/- 21.42 U/L); type: organism-based; settings: in vivo, 672 h, time 28 day
[24] = Toxicity in female Wistar rat assessed as AST level at 200 mg/kg, po after 28 days (reference value: 128.84 +/- 21.42 U/L); type: organism-based; settings: in vivo, 672 h, time 28 day
[25] = Toxicity in female Wistar rat assessed as AST level at 400 mg/kg, po after 28 days (reference value: 128.84 +/- 21.42 U/L); type: organism-based; settings: in vivo, 672 h, time 28 day
[26] = Toxicity in female Wistar rat assessed as ALT level at 200 mg/kg, po after 28 days (reference value: 21.28 +/- 2.31 U/L); type: organism-based; settings: in vivo, 672 h, time 28 day
[27] = Toxicity in female Wistar rat assessed as ALT level at 400 mg/kg, po after 28 days (reference value: 21.28 +/- 2.31 U/L); type: organism-based; settings: in vivo, 672 h, time 28 day
[28] = Toxicity in male Wistar rat assessed as albumin level at 100 mg/kg, po after 28 days (reference value: 3.56 +/- 0.08 g.dl); type: organism-based; settings: in vivo, 672 h, time 28 day
[29] = Toxicity in female Wistar rat assessed as albumin level at 200 mg/kg, po after 28 days (reference value: 3.57 +/- 0.14 g.dl); type: organism-based; settings: in vivo, 672 h, time 28 day
[30] = Toxicity in female Wistar rat assessed as urea level at 100 mg/kg, po after 28 days (reference value: 48.09 +/- 5.3 mg/dl); type: organism-based; settings: in vivo, 672 h, time 28 day
[31] = Toxicity in female Wistar rat assessed as mortality up to 400 mg/kg, po after 28 days; type: organism-based; settings: in vivo, 672 h, time 28 day
Method in brief: (§2)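 Repeated-dose oral toxicity by gavage in Wistar rats, 10 males and 10 females per group, given 100, 200 or 400 mg/kg once daily for 28 days. Endpoints were clinical signs, mortality, neurobehaviour, food intake, ophthalmic examination and body weight. Animals were sacrificed on day 29 for blood biochemistry, organ-to-body weight ratios and histopathology.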

[32] = Toxicity in female Wistar rat assessed as neurobehavioral changes at 400 mg/kg, po after 28 days; type: organism-based; settings: in vivo, 672 h, time 28 day; method in brief: as §2
[33] = Toxicity in female Wistar rat assessed as reduction in body weight at 100 to 400 mg/kg, po after 28 days; type: organism-based; settings: in vivo, 672 h, dose 100-400 mg/kg, time 28 day; method in brief: as §2

Cc1c(Oc2cccc(/C=C3\SC(=O)NC3=O)c2)ncnc1OC1CCN(C(=O)OC(C)(C)C)CC1
Activity [1]: 32.4%
Activity [2]: inactive
AUC(0-inf) [3]: 19700 ng·h/mL
Tmax [4]: 3 h
Cmax [5]: 256 ng/mL
Cmax [6]: 1050 ng/mL
half-life [7]: 19.3 h
AUC(0-t) at 24 h [8]: 1770 ng·h/mL
AUC(0-inf) [9]: 1900 ng·h/mL
Ratio [10]: 0.338
Ratio [11]: 0.394
Ratio [12]: 3.243
Ratio [13]: 0.875
Ratio [14]: 0.023
Ratio [15]: 0.809
Ratio [16]: 1.114
Activity [17]: 87.56 mg/dL
Activity [18]: 79.83 mg/dL
Activity [19]: 76.54 mg/dL
Activity [20]: 152.22 U/L
Activity [21]: 164.68 U/L
Activity [22]: 116.36 U/L
Activity [23]: 120.42 U/L
Activity [24]: 128.19 U/L
Activity [25]: 123.93 U/L
Activity [26]: 22.2 U/L
Activity [27]: 23.3 U/L
Activity [28]: 3.47 g/dL
Activity [29]: 3.65 g/dL
Activity [30]: 47.84 mg/dL
Activity [31]: Non-Toxic
Activity [32]: Non-Toxic
Activity [33]: Non-Toxic
